In ChEMBL document CHEMBL1133909, “Piperazine-based CCR5 antagonists as HIV-1 inhibitors. I: 2(S)-methyl piperazine as a key pharmacophore element” (Bioorg Med Chem Lett, 2001):

Assays:
[1] = target: T1, C-C chemokine receptor type 5 (Homo sapiens, UniProt P51681); experiment: Inhibition of [125I]-labeled RANTES binding to C-C chemokine receptor type 5
Procedure, shortened: (§1)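 Membranes from CHO cells expressing CCR5 incubated 1 h with 125I-RANTES, with or without compound. Counts averaged. IC50 taken as the amount inhibiting 50% of total 125I-RANTES binding. Ki derived from the binding data. Standard error 10%; assay-to-assay variability 2–3 fold.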

[2] = target: T2, Muscarinic acetylcholine receptor M2 (Homo sapiens, UniProt P08172); experiment: Affinity for Muscarinic acetylcholine receptor M2
T2 sequence (P08172 whole entry): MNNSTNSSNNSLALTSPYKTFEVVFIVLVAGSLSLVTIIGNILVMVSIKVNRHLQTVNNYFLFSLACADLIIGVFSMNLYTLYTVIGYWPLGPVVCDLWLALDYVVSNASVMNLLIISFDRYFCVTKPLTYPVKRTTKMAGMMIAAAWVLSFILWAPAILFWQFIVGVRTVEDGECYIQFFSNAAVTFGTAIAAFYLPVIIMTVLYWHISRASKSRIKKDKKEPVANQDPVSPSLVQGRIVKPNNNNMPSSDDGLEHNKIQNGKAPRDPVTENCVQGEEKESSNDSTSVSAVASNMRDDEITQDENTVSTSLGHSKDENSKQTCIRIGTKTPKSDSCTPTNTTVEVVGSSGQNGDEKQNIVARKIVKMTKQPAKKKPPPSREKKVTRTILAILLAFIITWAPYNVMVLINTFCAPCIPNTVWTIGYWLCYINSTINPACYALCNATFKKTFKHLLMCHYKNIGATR

[3] = Antiviral activity was measured as inhibition of the growth of primary HIV-1 isolate (US-1) in human peripheral blood mononuclear cells; assay type: functional
[4] = target: T1, C-C chemokine receptor type 5; experiment: Ability to inhibit [125I]-labeled RANTES binding to C-C chemokine receptor type 5; procedure, shortened: as §1
[5] = target: T1, C-C chemokine receptor type 5; experiment: Ability to inhibit [125I]-labeled RANTES binding to C-C chemokine receptor type 5 expressed in membrane preparation of CHO cells; assay type: cell membranes; procedure, shortened: as §1

T1 sequence (P51681 whole entry): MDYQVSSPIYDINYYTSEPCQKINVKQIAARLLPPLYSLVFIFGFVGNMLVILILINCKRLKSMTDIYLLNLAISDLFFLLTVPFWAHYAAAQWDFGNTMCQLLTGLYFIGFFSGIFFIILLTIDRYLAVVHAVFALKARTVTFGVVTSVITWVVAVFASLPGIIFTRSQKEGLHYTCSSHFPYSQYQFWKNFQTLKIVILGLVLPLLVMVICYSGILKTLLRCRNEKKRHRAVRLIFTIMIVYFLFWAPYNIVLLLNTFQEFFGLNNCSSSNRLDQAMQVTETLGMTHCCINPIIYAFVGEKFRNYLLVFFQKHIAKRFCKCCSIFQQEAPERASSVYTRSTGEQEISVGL

Ki [1] [nM]	Ki [2] [nM]	Ki [5] [nM]	Structure (SMILES)	IC50 [3] [nM]	IC50 [4] [nM]
18	760	–	Cc1cccc(C)c1C(=O)N1CCC(N2CCN([C@@H](C)c3ccc(Cc4ccc5c(c4)OCO5)cc3)[C@@H](C)C2)CC1	8	–
49	270	–	C[C@H]1CN(C2CCN(C(=O)c3c(Cl)cccc3Cl)CC2)CCN1[C@@H](C)c1ccc(S(=O)(=O)c2ccc3c(c2)OCO3)cc1	–	–
352	497	–	Cc1cccc(C)c1C(=O)N1CCC(N2CCN(Cc3ccc(Cc4ccc5c(c4)OCO5)cc3)CC2)CC1	–	–
> 1300	31	–	Cc1cccc(C)c1C(=O)N1CCC(N2CCN(Cc3ccc(S(=O)(=O)c4ccc5c(c4)OCO5)cc3)CC2)CC1	–	–
230	352	–	C[C@H]1CN(C2CCN(C(=O)c3c(F)cccc3F)CC2)CCN1[C@@H](C)c1ccc(S(=O)(=O)c2ccc3c(c2)OCO3)cc1	–	–
442	1	–	Cc1cccc(C)c1C(=O)N1CCC(N2CCN([C@@H](C)c3ccc(S(=O)(=O)c4ccc5c(c4)OCO5)cc3)CC2)CC1	–	–
32	100	–	C[C@H]1CN(C2CCN(C(=O)c3c(N)cccc3Cl)CC2)CCN1[C@@H](C)c1ccc(S(=O)(=O)c2ccc3c(c2)OCO3)cc1	–	–
–	100	31	Cc1cccc(N)c1C(=O)N1CCC(N2CCN([C@@H](C)c3ccc(S(=O)(=O)c4ccc5c(c4)OCO5)cc3)[C@@H](C)C2)CC1	–	–
–	35	–	Cc1ccccc1C(=O)N1CCC(N2CCN([C@@H](C)c3ccc(Cc4ccc5c(c4)OCO5)cc3)[C@@H](C)C2)CC1	–	90

Structure (SMILES)	Ki [1] [nM]	Ki [2] [nM]	Ki [5] [nM]	IC50 [3] [nM]	IC50 [4] [nM]
Cc1cccc(C)c1C(=O)N1CCC(N2CCN([C@@H](C)c3ccc(S(=O)(=O)c4ccc5c(c4)OCO5)cc3)[C@H](C)C2)CC1	–	0.8	–	–	440
Cc1cccc(C)c1C(=O)N1CCC(N2CCN([C@@H](C)c3ccc(Cc4cccc(Cl)c4)cc3)[C@@H](C)C2)CC1	45	> 1400	–	–	–
Cc1cccc(C)c1C(=O)N1CCC(N2CCN(Cc3ccc(Cc4ccc5c(c4)OCO5)cc3)[C@@H](C)C2)CC1	44	> 40	–	–	–
Cc1cccc(C)c1C(=O)N1CCC(N2CCN(Cc3ccc(S(=O)(=O)c4ccc5c(c4)OCO5)cc3)[C@@H](C)C2)CC1	74	> 40	–	–	–
Cc1cccc(C)c1C(=O)N1CCC(N2CCN([C@@H](C)c3ccc(S(=O)(=O)c4ccc5c(c4)OCO5)cc3)[C@@H](C)C2)CC1	28	485	–	–	–
